Columns and labels:
[1] = system: Staphylococcus; assay: Antimicrobial activity against Staphylococcus albus NCIM 2178 at 5 ug/disk after 24 hrs by disk diffusion method; assay type: functional; details: NCIM 2178, 24 h, read-out: DIZ
Method in brief: (§1)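 Reference disc of ofloxacin at 5 µg/disc, used to check the sensitivity of each bacterial strain. 100 µl of inoculum at 10⁸ CFU/ml was spread on Mueller–Hinton agar and incubated at 37 °C for 24 h. The read-out was inhibition zone diameter.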

[2] = system: Salmonella typhimurium; assay: Antimicrobial activity against Salmonella Typhimurium NCIM 2501 at 5 ug/disk after 24 hrs by disk diffusion method; assay type: functional, Salmonella enterica subsp. enterica serovar Typhimurium; details: Salmonella enterica, NCIM 2501, 24 h; read-out: DIZ; method in brief: as §1
[3] = system: Rhodococcus corynebacterioides; assay: Antimicrobial activity against Corynebacterium rubrum NCIM 2252 at 5 ug/disk after 24 hrs by disk diffusion method; assay type: functional; details: Rhodococcoides corynebacterioides, NCIM 2252, 24 h; read-out: DIZ
Method in brief: (§2)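 Disc diffusion on Mueller–Hinton agar. 100 µl of bacterial suspension at 10⁸ CFU/ml is spread on the plate. Discs carry test compounds at two loadings, dissolved in DMSO; DMSO alone serves as negative control. Ofloxacin disc is the positive reference. Plates are incubated at 37 °C for 24 h, and the inhibition zone diameter is measured.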

[4] = system: Pseudomonas aeruginosa; assay: Antimicrobial activity against Pseudomonas aeruginosa NCIM 2200 at 5 ug/disk after 24 hrs by disk diffusion method; assay type: functional; details: NCIM 2200, 24 h, read-out: DIZ; method in brief: as §1
[5] = system: Klebsiella aerogenes; assay: Antimicrobial activity against Klebsiella aerogenes NCIM 2239 at 5 ug/disk after 24 hrs by disk diffusion method; assay type: functional; details: NCIM 2239, 24 h, read-out: DIZ; method in brief: as §2
[6] = system: Bacillus cereus; assay: Antimicrobial activity against Bacillus cereus NCIM 2155 at 5 ug/disk after 24 hrs by disk diffusion method; assay type: functional; details: NCIM 2155, 24 h, read-out: DIZ; method in brief: as §2
[7] = system: Bacillus subtilis; assay: Antimicrobial activity against Bacillus subtilis NCIM 2063 at 5 ug/disk after 24 hrs by disk diffusion method; assay type: functional; details: NCIM 2063, 24 h, read-out: DIZ; method in brief: as §2
[8] = system: Aliivibrio fischeri; assay: Antimicrobial activity against Vibrio fischeri NCIM 2154 at 5 ug/disk after 24 hrs by disk diffusion method; assay type: functional; details: NCIM 2154, 24 h, read-out: DIZ; method in brief: as §1
[9] = system: Proteus vulgaris; assay: Antimicrobial activity against Proteus vulgaris NCIM 2027 at 5 ug/disk after 24 hrs by disk diffusion method; assay type: functional; details: NCIM 2027, 24 h, read-out: DIZ; method in brief: as §2
[10] = system: Escherichia coli; assay: Antimicrobial activity against Escherichia coli NCIM 2065 at 5 ug/disk after 24 hrs by disk diffusion method; assay type: functional; details: NCIM 2065, 24 h, read-out: DIZ; method in brief: as §2

CC1COc2c(N3CCN(C)CC3)c(F)cc3c(=O)c(C(=O)O)cn1c23 (stereo not given) [OFLOXACIN]
zone of inhibition at 5 µg/disc [1]: 21 mm | zone of inhibition at 5 µg/disc [2]: 21 mm | zone of inhibition at 5 µg/disc [3]: 25 mm | zone of inhibition at 5 µg/disc [4]: 22 mm | zone of inhibition at 5 µg/disc [5]: 24 mm | zone of inhibition at 5 µg/disc [6]: 19 mm | zone of inhibition at 5 µg/disc [7]: 24 mm | zone of inhibition at 5 µg/disc [8]: 27 mm | zone of inhibition at 5 µg/disc [9]: 19 mm | zone of inhibition at 5 µg/disc [10]: 23 mm

Reference: ChEMBL document CHEMBL1138564, “Microwave-induced synthesis and anti-microbial activities of 7,10,11,12-tetrahydrobenzo[c]acridin-8(9H)-one derivatives” (2009)
